What all share (type): cell-based
In experiment [1] the target is Lactoylglutathione lyase (Homo sapiens) (UniProt Q04760). The experiment in a line: Binding affinity to GLO1 in human NCI-H358 cells at 1 uM by mass spectrometry based pull down assay.
The target in experiment [2] is GTP-binding protein Rheb (Homo sapiens) (UniProt Q15382). In words: Binding affinity to RHEB in human NCI-H358 cells at 1 uM by mass spectrometry based pull down assay.
Experiment [3] has as its target MAP kinase-activated protein kinase 5 (Homo sapiens) (UniProt Q8IW41). The experiment in a line: Binding affinity to MAPKAPK5 in human NCI-H23 cells at 1 uM by mass spectrometry based pull down assay.
For experiment [4], the target named is Transforming growth factor-beta-induced protein ig-h3 (Homo sapiens) (UniProt Q15582). In words: Binding affinity to TGFBI in human NCI-H358 cells at 1 uM by mass spectrometry based pull down assay.
The target of experiment [5] is B-cell receptor-associated protein 31 (Homo sapiens) (UniProt P51572). In words: Binding affinity to BCAP31 in human NCI-H23 cells at 1 uM by mass spectrometry based pull down assay.
For experiment [6], the target named is Proteasome activator complex subunit 3 (Homo sapiens) (UniProt P61289). In words: Binding affinity to PSME3 in human NCI-H23 cells at 1 uM by mass spectrometry based pull down assay.
Experiment [7] addresses ADP-ribosylation factor-like protein 8B (Homo sapiens) (UniProt Q9NVJ2). In words: Binding affinity to ARL8B in human NCI-H23 cells at 1 uM by mass spectrometry based pull down assay.
For experiment [8], the target named is Y-box-binding protein 1 (Homo sapiens) (UniProt P67809). In words: Binding affinity to YBX1 in human NCI-H358 cells at 1 uM by mass spectrometry based pull down assay.
Experiment [9] addresses Medium-chain specific acyl-CoA dehydrogenase, mitochondrial (Homo sapiens) (UniProt P11310). The experiment in a line: Binding affinity to ACADM in human NCI-H358 cells at 1 uM by mass spectrometry based pull down assay. In outline: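 NCI-H23 or NCI-H358 cells were grown and lysed. Lysates were incubated overnight at 4 °C with 1 μM biotinylated covalent probe or DMSO, then pulled down on streptavidin beads. Proteins were run on polyacrylamide gels and stained with Coomassie. Bands were excised, digested and identified by mass spectrometry.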

In experiment [10] the target is Inter-alpha-trypsin inhibitor heavy chain H2 (Homo sapiens) (UniProt P19823). The experiment in a line: Binding affinity to ITIH2 in human NCI-H23 cells at 1 uM by mass spectrometry based pull down assay.
Experiment [11] deals with Acidic leucine-rich nuclear phosphoprotein 32 family member A (Homo sapiens) (UniProt P39687). The experiment in a line: Binding affinity to ANP32A in human NCI-H358 cells at 1 uM by mass spectrometry based pull down assay.
In experiment [12] the target is Cyclin-dependent kinase 4 (Homo sapiens) (UniProt P11802). In words: Binding affinity to CDK4 in human NCI-H358 cells at 1 uM by mass spectrometry based pull down assay.
Experiment [13] relates to NCI-H358. The experiment in a line: Binding affinity to PSMA7 in human NCI-H358 cells at 1 uM by mass spectrometry based pull down assay.
For experiment [14], the target named is Epithelial splicing regulatory protein 1 (Homo sapiens) (UniProt Q6NXG1). The experiment in a line: Binding affinity to ESRP1 in human NCI-H358 cells at 1 uM by mass spectrometry based pull down assay.
The target of experiment [15] is Adenylyltransferase and sulfurtransferase MOCS3 (Homo sapiens) (UniProt O95396). In words: Binding affinity to MOCS3 in human NCI-H23 cells at 1 uM by mass spectrometry based pull down assay.
Experiment [16] concerns the target Deaminated glutathione amidase (Homo sapiens) (UniProt Q86X76). In words: Binding affinity to NIT1 in human NCI-H23 cells at 1 uM by mass spectrometry based pull down assay.
The target in experiment [17] is Phosphoribosylformylglycinamidine synthase (Homo sapiens) (UniProt O15067). In words: Binding affinity to PFAS in human NCI-H23 cells at 1 uM by mass spectrometry based pull down assay.
The target in experiment [18] is Small ribosomal subunit protein eS6 (Homo sapiens) (UniProt P62753). In words: Binding affinity to RPS6 in human NCI-H358 cells at 1 uM by mass spectrometry based pull down assay.
Experiment [19] concerns the target THO complex subunit 4 (Homo sapiens) (UniProt Q86V81). The experiment in a line: Binding affinity to ALYREF in human NCI-H23 cells at 1 uM by mass spectrometry based pull down assay.
For experiment [20], the target named is Hippocalcin-like protein 1 (Homo sapiens) (UniProt P37235). The experiment in a line: Binding affinity to HPCAL1 in human NCI-H358 cells at 1 uM by mass spectrometry based pull down assay.
In experiment [21] the target is Actin-related protein 2/3 complex subunit 5 (Homo sapiens) (UniProt O15511). The experiment in a line: Binding affinity to ARPC5 in human NCI-H358 cells at 1 uM by mass spectrometry based pull down assay.
The target of experiment [22] is Methionine--tRNA ligase, cytoplasmic (Homo sapiens) (UniProt P56192). In words: Binding affinity to MARS in human NCI-H358 cells at 1 uM by mass spectrometry based pull down assay.
Experiment [23] concerns the target ATP-dependent 6-phosphofructokinase, muscle type (Homo sapiens) (UniProt P08237). In words: Binding affinity to PFKM in human NCI-H23 cells at 1 uM by mass spectrometry based pull down assay.
Experiment [24] deals with Vigilin (Homo sapiens) (UniProt Q00341). In words: Binding affinity to HDLBP in human NCI-H358 cells at 1 uM by mass spectrometry based pull down assay.
The target in experiment [25] is T1, Dual specificity mitogen-activated protein kinase kinase 7 (Homo sapiens) (UniProt O14733).
T1 sequence (whole entry): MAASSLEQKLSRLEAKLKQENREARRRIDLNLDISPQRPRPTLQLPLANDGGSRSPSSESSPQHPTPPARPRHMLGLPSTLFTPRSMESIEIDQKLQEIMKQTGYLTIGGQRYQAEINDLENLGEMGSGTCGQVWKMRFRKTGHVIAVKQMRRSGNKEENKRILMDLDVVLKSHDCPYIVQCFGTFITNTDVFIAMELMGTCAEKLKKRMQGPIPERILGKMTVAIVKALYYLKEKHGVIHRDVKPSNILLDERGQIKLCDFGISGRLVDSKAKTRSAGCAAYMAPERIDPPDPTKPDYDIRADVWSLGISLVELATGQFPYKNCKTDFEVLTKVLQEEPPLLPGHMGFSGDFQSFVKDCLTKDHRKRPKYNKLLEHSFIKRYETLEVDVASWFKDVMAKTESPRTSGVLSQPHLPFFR
The experiment in a line: Binding affinity to MAP2K7 in human NCI-H23 cells at 1 uM by mass spectrometry based pull down assay.

Experiment [26] deals with Glyoxalase domain-containing protein 4 (Homo sapiens) (UniProt Q9HC38). The experiment in a line: Binding affinity to GLOD4 in human NCI-H358 cells at 1 uM by mass spectrometry based pull down assay.
The target in experiment [27] is Serine/threonine-protein kinase 38 (Homo sapiens) (UniProt Q15208). The experiment in a line: Inhibition of NDR1 in human SKCO1 cells at 1 uM after 4 hrs using biotin labeled DIKPDNLLLDSK probe by mass-spectrometric analysis relative to control.
The target of experiment [28] is Serine/threonine-protein kinase TBK1 (Homo sapiens) (UniProt Q9UHD2). The experiment in a line: Inhibition of TBK1 in human SKCO1 cells at 1 uM after 4 hrs using biotin labeled TGDLFAIKVFNNISFLRPVDVQMR probe by mass-spectrometric analysis relative to control.

SMILES strings stand for the structures. The source made the active and inactive calls. The rule behind the calls is not given here.

Sequence of Vigilin (Homo sapiens) (Q00341 whole entry): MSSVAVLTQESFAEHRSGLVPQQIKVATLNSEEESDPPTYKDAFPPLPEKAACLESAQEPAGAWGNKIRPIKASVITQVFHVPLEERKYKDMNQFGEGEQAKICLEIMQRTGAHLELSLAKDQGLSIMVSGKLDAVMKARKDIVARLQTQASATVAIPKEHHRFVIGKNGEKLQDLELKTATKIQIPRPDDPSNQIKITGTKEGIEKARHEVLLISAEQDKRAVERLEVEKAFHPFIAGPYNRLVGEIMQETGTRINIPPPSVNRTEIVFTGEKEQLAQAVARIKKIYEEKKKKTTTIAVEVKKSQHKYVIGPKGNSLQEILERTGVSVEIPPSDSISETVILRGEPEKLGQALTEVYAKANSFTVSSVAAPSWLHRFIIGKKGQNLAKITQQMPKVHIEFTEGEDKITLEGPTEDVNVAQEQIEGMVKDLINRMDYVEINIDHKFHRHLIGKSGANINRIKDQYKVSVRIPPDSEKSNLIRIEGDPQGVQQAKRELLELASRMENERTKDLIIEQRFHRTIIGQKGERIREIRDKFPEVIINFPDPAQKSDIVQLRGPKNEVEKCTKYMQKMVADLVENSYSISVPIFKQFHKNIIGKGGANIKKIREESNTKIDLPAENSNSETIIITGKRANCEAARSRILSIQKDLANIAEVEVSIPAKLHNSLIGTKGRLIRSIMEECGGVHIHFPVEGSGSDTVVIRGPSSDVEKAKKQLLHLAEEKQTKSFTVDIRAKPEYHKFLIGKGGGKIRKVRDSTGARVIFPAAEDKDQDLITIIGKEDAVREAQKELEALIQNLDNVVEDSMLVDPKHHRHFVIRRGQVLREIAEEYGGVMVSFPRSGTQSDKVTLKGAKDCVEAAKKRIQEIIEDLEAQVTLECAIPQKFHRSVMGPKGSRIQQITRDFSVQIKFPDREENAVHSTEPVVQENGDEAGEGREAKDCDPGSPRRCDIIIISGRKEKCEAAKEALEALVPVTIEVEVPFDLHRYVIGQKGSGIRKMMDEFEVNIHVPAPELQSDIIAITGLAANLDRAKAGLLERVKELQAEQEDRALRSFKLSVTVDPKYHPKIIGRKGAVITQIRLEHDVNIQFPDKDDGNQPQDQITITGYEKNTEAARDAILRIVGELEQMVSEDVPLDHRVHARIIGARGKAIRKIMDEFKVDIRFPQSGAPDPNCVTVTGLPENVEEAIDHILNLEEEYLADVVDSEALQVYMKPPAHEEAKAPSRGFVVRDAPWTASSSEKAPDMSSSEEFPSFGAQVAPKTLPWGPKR
Sequence of Transforming growth factor-beta-induced protein ig-h3 (Homo sapiens) (Q15582 whole entry): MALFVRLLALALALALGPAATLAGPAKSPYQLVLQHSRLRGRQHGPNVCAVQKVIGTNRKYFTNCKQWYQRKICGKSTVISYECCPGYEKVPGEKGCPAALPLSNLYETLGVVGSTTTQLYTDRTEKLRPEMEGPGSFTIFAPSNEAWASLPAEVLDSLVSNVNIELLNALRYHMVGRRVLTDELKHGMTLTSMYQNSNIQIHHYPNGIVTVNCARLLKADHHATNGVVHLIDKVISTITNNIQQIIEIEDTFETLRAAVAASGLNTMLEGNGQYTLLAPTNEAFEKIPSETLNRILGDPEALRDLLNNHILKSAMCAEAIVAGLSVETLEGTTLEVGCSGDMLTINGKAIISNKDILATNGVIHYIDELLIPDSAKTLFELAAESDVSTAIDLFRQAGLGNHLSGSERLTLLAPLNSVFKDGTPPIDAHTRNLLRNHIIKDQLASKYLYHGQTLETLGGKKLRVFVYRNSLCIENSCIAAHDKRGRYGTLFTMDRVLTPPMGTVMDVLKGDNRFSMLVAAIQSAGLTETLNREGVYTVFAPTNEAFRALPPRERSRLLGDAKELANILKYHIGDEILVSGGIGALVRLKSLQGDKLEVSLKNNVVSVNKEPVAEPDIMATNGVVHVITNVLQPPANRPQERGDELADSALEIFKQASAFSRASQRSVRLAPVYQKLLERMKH
Sequence of Inter-alpha-trypsin inhibitor heavy chain H2 (Homo sapiens) (P19823 whole entry): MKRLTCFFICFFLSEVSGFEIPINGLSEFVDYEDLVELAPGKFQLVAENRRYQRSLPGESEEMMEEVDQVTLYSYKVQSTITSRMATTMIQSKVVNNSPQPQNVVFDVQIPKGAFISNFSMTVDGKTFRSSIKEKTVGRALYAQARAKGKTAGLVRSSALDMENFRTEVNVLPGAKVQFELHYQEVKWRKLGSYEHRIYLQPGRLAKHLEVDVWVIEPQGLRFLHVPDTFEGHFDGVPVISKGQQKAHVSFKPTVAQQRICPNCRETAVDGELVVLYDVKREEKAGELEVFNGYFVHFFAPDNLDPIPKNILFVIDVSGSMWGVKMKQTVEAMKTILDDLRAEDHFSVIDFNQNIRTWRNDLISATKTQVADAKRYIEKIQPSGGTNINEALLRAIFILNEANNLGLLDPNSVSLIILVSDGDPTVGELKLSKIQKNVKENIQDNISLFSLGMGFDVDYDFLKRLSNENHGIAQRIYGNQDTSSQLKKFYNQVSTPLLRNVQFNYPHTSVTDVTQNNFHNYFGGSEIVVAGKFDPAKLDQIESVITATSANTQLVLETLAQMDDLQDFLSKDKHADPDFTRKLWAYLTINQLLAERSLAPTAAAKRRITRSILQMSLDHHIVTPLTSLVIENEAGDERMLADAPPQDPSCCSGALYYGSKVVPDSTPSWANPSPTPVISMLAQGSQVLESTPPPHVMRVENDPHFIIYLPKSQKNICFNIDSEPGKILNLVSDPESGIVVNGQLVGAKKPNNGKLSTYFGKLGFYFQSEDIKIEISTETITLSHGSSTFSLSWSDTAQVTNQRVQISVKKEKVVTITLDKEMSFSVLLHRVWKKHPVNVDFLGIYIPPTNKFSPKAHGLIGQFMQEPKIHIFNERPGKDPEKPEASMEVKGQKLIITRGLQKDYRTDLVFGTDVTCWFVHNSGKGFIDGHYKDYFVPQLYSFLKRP
Sequence of ATP-dependent 6-phosphofructokinase, muscle type (Homo sapiens) (P08237 whole entry): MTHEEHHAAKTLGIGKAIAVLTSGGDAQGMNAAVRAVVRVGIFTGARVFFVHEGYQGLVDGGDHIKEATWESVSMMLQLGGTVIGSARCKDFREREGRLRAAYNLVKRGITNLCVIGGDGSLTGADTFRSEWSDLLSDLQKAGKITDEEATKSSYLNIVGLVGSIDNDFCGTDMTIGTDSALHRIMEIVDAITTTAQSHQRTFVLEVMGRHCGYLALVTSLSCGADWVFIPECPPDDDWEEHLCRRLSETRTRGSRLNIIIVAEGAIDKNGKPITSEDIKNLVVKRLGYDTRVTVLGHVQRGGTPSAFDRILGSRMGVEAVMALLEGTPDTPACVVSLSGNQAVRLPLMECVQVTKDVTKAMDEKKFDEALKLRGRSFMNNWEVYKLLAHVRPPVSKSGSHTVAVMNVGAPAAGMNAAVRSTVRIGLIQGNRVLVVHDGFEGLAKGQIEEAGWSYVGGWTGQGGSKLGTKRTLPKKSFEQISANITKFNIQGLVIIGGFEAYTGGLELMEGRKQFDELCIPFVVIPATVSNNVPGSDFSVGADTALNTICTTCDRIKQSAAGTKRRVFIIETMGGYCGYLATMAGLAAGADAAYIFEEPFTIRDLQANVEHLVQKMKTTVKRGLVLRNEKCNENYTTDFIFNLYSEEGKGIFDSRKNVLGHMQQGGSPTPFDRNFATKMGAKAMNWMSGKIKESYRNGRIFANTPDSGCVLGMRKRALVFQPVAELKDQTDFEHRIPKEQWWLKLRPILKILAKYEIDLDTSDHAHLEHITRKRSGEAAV
Sequence of Y-box-binding protein 1 (Homo sapiens) (P67809 whole entry): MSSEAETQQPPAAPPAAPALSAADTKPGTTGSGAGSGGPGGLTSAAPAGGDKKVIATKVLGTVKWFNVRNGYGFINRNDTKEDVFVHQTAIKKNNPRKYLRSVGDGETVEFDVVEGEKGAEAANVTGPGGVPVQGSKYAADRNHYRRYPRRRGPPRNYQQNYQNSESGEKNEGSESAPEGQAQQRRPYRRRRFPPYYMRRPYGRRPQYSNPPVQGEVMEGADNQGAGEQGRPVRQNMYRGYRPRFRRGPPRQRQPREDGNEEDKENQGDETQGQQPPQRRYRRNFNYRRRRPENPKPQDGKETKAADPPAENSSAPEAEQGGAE
Sequence of Serine/threonine-protein kinase 38 (Homo sapiens) (Q15208 2-465 limits assumed): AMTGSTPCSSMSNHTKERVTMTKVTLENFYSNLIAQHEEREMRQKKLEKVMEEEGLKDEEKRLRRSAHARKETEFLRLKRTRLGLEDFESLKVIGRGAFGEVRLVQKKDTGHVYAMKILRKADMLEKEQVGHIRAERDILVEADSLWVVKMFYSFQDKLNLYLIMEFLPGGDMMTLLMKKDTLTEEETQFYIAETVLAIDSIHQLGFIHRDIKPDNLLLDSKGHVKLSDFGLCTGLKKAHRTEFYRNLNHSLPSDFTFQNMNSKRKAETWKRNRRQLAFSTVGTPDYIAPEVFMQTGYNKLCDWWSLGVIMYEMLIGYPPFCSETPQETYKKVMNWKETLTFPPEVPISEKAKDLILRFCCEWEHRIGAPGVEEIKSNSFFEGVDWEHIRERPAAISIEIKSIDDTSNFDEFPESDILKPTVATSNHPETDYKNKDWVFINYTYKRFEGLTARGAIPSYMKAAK
Sequence of Acidic leucine-rich nuclear phosphoprotein 32 family member A (Homo sapiens) (P39687 whole entry): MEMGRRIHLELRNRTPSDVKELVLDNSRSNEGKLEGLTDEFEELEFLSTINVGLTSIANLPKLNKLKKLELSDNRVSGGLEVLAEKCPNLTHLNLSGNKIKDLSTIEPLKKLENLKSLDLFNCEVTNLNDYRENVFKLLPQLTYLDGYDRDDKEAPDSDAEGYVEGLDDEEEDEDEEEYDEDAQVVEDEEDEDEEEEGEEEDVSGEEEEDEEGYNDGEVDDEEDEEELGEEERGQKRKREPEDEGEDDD
Sequence of Glyoxalase domain-containing protein 4 (Homo sapiens) (Q9HC38 whole entry, the tested form may be a part): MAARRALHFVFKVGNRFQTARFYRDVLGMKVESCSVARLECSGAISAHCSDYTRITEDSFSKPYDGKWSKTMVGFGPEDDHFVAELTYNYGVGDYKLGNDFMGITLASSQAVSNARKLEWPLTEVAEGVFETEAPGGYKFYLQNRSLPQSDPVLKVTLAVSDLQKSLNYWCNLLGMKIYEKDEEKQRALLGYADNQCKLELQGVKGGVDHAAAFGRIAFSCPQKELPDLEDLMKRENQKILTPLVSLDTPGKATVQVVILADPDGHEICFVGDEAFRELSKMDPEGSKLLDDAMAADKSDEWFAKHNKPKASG

Take `C=CC(=O)Nc1ccccc1Nc1nc(Nc2ccc(N3CCN(CCOCCOCCOCCNC(=O)CCCC[C@@H]4SC[C@@H]5NC(=O)N[C@@H]54)CC3)cc2)ncc1Cl`: the outcome in [1], in [2], in [3], in experiment [4], in [5] and in experiment [6] was Active. Besides, the outcome in experiment [7], in experiment [8], in [9], in [10], in experiment [11] and in experiment [12] was Active. The outcome in [13], in [14], in experiment [15], in experiment [16], in experiment [17] and in experiment [18] was Active. Besides, the outcome in experiment [19], in experiment [20], in experiment [21], in experiment [22], in [23] and in experiment [24] was Active. The result in experiment [25] and in experiment [26] was Active.

For `C=CC(=O)Nc1ccccc1Nc1nc(Nc2ccc(N3CCN(C)CC3)cc2)ncc1Cl`, the results for the inhibition in [27] and in [28] were -4.9% and 61%, respectively.

These data come from ChEMBL document CHEMBL4118021, “Studies of TAK1-centered polypharmacology with novel covalent TAK1 inhibitors” (Bioorg Med Chem, 2017).
